Bioassay records deposited in PubChem BioAssay by several laboratories.
Only some compounds are listed: those with a hit (about 2.2% of all), similar ones and a draw of the others.
PPC-1+TRAIL kill – kills PPC-1 cancer cells in the presence of TRAIL; AID 1443; 220,000 compounds, 0.41% hits; cell killing (% activity), % at 4 µM or 5 µM; PPC-1 cells + TRAIL, ATPLite viability luminescence;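 active means cell killing above 50% in the first pass at 4 µM, then a duplicate retest at 5 µM averaging 50% or more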;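 further: plate controls were cells with TRAIL plus DMSO for no effect and medium-only wells lacking cells for full effect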
Wee1 degr inh – human Wee1 degradation inhibition, primary screen | 220,000 compounds, 1.2% hits | reporter increase, % at 5 µM | P30291 | HeLa Luc-Wee1K328M stability, luciferase luminescence; 100% = proteasome inhibitor MG132 effect;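 active means activation above the mean of all tested compounds plus 3 SD, set per screening run, cut at about 8.8% in these data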;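 further: cells exposed to compound for 20 h before luminescence read; 0% = DMSO alone and 100% = MG132 at 30 µM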
FLuc inh counter – counter-screen for luciferase assay inhibitors: firefly luciferase inhibition. P08659. ATPLite firefly luciferase biochemical luminescence, 10 min. inhibition, % at 10 µM. 200,000 compounds, 1.5% hits. AID 1006;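 active means inhibition above about 50% when tested at 10 µM, limit read from the data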
Target sequence (P08659 whole entry, looked up): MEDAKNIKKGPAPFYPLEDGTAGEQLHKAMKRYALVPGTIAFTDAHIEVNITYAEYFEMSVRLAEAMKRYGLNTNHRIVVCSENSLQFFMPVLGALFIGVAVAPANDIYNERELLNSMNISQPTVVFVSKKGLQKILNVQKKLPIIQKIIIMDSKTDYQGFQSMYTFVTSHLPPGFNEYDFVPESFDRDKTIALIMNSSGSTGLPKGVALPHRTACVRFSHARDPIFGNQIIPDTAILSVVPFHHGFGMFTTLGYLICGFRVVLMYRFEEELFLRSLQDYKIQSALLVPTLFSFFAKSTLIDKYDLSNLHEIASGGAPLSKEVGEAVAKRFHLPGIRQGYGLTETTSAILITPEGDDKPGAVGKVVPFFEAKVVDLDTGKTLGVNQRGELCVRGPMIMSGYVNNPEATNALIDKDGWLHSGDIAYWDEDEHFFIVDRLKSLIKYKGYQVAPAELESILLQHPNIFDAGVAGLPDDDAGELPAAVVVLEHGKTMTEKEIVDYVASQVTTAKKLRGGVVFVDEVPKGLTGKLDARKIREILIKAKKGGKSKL
FLuc stim CS – affects firefly luciferase, flagging false hits in luciferase stimulation screens; ATPlite luciferase biochemical, luminescence, 10 min; 0 = ATP-free wells, 1 = DMSO control; activation factor at 10 µM; 200,000 tested, under 10 active; AID 1027;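 active means luciferase activation factor, scaled between plate controls, of at least 2 with compound at 10 µM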
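assay system = Luciferase/luciferin detection reagent, cell-free biochemical luciferase assay | also added = ATP substrate | times = 10 min post-reagent at room temperature | measured by = luminescence from luciferase reaction | measure = luciferase activation, seen as luminescence increase over controls | benchmarks = low control with PBS replacing ATP, high control enzyme plus ATP without compound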
TRAIL sens C8 – caspase-8 TRAIL sensitization; 360,000 compounds, 1% hits; NB7+C8 cells + TRAIL, ATPlite viability luminescence; inhibition (viability loss, TRAIL sensitization), % at 10 µM;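 active means compounds causing at least 50% loss of cell viability in the single-dose screen, relative to plate controls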
PKD1 kinase inh – PKD1 (human) kinase inhibition | PKD1 kinase fluorescence polarization assay | inhibition, % (concentration not given with the values) | 200,000 compounds, 0.056% hits; in the data active means inhibition above about 50%
* hit, by the source's call.

Nc1c(N(CCC2=CCCCC2)C(=O)COc2ccc(F)cc2)c(=O)[nH]c(=O)n1Cc1ccccc1 was read as TRAIL sens C8 72.5*.
For C/C(=N/OC(=O)c1ccc(F)cc1)c1ccc(C)cc1 the results were PPC-1+TRAIL kill 14.8, Wee1 degr inh -1.5, FLuc inh counter 70.0*, FLuc stim CS 0.3, TRAIL sens C8 -2.9 and PKD1 kinase inh -11.6.
CC(=O)CSc1ccc(-c2nc3cc(C)c(C)cc3[nH]2)cn1 was read as Wee1 degr inh -2.7, FLuc inh counter 85.1*, FLuc stim CS 0.1, TRAIL sens C8 78.0* and PKD1 kinase inh 2.0.
For CC(C)OCc1c(C(=O)Nc2nccs2)oc2ccccc12 the results were PPC-1+TRAIL kill 12.2, Wee1 degr inh 10.6*, FLuc inh counter -3.8, FLuc stim CS 1, TRAIL sens C8 -2.5 and PKD1 kinase inh 3.9.
Screening CCCCn1c(N)c(N(CC(C)C)C(=O)c2ccc3c(c2)NC(=O)C(C)S3)c(=O)[nH]c1=O (stereo not given) returned TRAIL sens C8 7.1.
`CC1(c2ccc(Cl)cc2)NC(=O)N(CC(=O)N2CCN(S(=O)(=O)c3ccccc3)CC2)C1=O` (stereo not given) gave TRAIL sens C8 -0.3.
Cc1ccc(C(=O)c2no[n+]([O-])c2C(=O)c2ccc(C)cc2)cc1 was read as PPC-1+TRAIL kill 10.1, Wee1 degr inh -2.0, FLuc inh counter -2.7, FLuc stim CS 1, TRAIL sens C8 93.2* and PKD1 kinase inh -10.4.
Screening CC1CCC(N(C)C(=O)CN2C(=O)NC(c3ccccc3)(c3ccccc3)C2=O)CC1 (stereo not given) returned TRAIL sens C8 -15.6.
Cc1cc(NC(=O)c2ccc(F)cc2F)n(-c2nc3ccccc3[nH]2)n1 was read as PPC-1+TRAIL kill -0.6, Wee1 degr inh -1.9, FLuc inh counter -2.2, FLuc stim CS 1, TRAIL sens C8 20.0 and PKD1 kinase inh -4.2.
COc1ccc2nc(N3CCCC3)c(C#N)cc2c1 was read as PPC-1+TRAIL kill 3.5, Wee1 degr inh 8.9*, FLuc inh counter 15.9, FLuc stim CS 0.8, TRAIL sens C8 -0.5 and PKD1 kinase inh -5.6.
Screening CCN(C(=O)COC(=O)c1ccc2c(c1)OCO2)c1c(N)n(Cc2ccccc2)c(=O)[nH]c1=O returned TRAIL sens C8 -8.5.
Screening COC(=O)c1c(C)[nH]c(C(=O)OCC(=O)N(CC(C)C)c2c(N)n(Cc3ccccc3)c(=O)[nH]c2=O)c1C returned TRAIL sens C8 9.5.
Screening CN(C)S(=O)(=O)N1CCN(S(=O)(=O)c2ccc(F)cc2)CC1 returned PPC-1+TRAIL kill 7.8, Wee1 degr inh 0.1, FLuc inh counter -7.6, FLuc stim CS 1.1, TRAIL sens C8 -2.8 and PKD1 kinase inh 2.6.
For COc1ccc(-c2cc3nc(C)cc(N)n3n2)cc1 the results were PPC-1+TRAIL kill 81.2*, Wee1 degr inh -2.5, FLuc inh counter 95.3*, FLuc stim CS 0, TRAIL sens C8 84.1* and PKD1 kinase inh -3.8.
Screening S=C(Nc1ccccc1Cl)N1CCC(c2ccccc2)C1 (stereo not given) returned PPC-1+TRAIL kill 6.7, Wee1 degr inh 3.2, FLuc inh counter 20.8, FLuc stim CS 0.8, TRAIL sens C8 -5.5 and PKD1 kinase inh -1.2.
Screening COc1cc(/C=N/Nc2cc(C)nc(NS(=O)(=O)c3ccccc3)n2)ccc1O returned PPC-1+TRAIL kill 6.4, Wee1 degr inh 10.0* and TRAIL sens C8 -8.4.
`Cc1ccc(SCC(=O)NCc2ccccc2)cc1` gave TRAIL sens C8 10.9.
COc1ccc(S(=O)CC(=O)Nc2ccccc2Cl)cc1 (stereo not given) was read as PPC-1+TRAIL kill 27.7, Wee1 degr inh 9.7*, FLuc inh counter -4.3, FLuc stim CS 1, TRAIL sens C8 -3.0 and PKD1 kinase inh -2.3.
`O=C(c1ccc2c(c1)N(Cc1cccc(Cl)c1)C(=O)c1ccccc1S2(=O)=O)N1CCN(c2ccccn2)CC1` gave PPC-1+TRAIL kill 16.2, Wee1 degr inh 1.2, FLuc inh counter -5.4, FLuc stim CS 1.1, TRAIL sens C8 22.2 and PKD1 kinase inh 3.1.
Screening CCc1cccc(CC)c1NC(=O)CSc1nnc(CCC(=O)O)c(=O)[nH]1 returned PPC-1+TRAIL kill 24.1, Wee1 degr inh 9.5*, FLuc inh counter -0.4, FLuc stim CS 1, TRAIL sens C8 -7.8 and PKD1 kinase inh -3.1.
`NC(=O)c1oc2ccccc2c1NC(=O)c1ccc(F)cc1` gave PPC-1+TRAIL kill 24.5, Wee1 degr inh 0.5, FLuc inh counter 1.6, FLuc stim CS 1, TRAIL sens C8 0.7 and PKD1 kinase inh -10.3.
`COc1ccc(-n2c3c(c(=O)[nH]c2=O)C(NS(=O)(=O)c2ccc(Cl)cc2)(C(F)(F)F)C(=O)N3)cc1` (stereo not given) gave PPC-1+TRAIL kill 9.3, Wee1 degr inh 4.5 and TRAIL sens C8 -3.9.
